Reference: publication PMC9069932 (RSC Advances, 2019)
Where two headings read alike, the source gives them in different places.

What was measured:
Type in all cases: cell-based, human
[1] = system: T98G; assay: MTT cell viability/proliferation assay, T98G; details: read-out: T98G IC50
In short: (§1)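 Human lines grown at 37 °C, 5% CO2 with 10% FBS: U-118 MG in DMEM; T98G and HaCaT in EMEM. Seeded 1 × 10⁴ cells/well, left 24 h, then exposed 48 h to test compound at 7.81–1000 μg mL⁻¹ (eight twofold steps). MTT added at 0.5 mg mL⁻¹ final for 2 h. Formazan dissolved in DMSO, read at 492 nm against 690 nm reference. IC50 is the mean of ≥3 independent experiments.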

[2] = system: U-118 MG; assay: MTT cell viability/proliferation assay, U-118 MG; details: read-out: U-118 MG IC50
In short: as §1

[3] = system: HaCaT; assay: MTT cell viability/proliferation assay, HaCaT; details: read-out: HaCaT IC50
In short: as §1

[4] = system: T98G cells; assay: Colony formation; details: for clonogenic survival compared to control cells: 20 μM; for reduction of cancer cell clonogenic potential: 50 μM
In short: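 T98G cells seeded at 500 per well and allowed to adhere 24 h. Exposed to test compound at 2–100 μM in triplicate; after 24 h switched to compound-free medium, 7 days total. Colonies (≥50 cells) methanol-fixed, stained with 1% gentian violet and counted by light microscopy.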

[5] = MTT, 48 hours, glioblastoma multiforme cell line

Molecule	IC50 ([1]; Homo sapiens, T98G, 48 h)	IC50 ([2]; Homo sapiens, U-118-MG, 48 h)	IC50 ([3]; Homo sapiens, HaCaT, 48 h)	clonogenic survival compared to control cells [4]	reduction of cancer cell clonogenic potential [4]	IC50 [1, 5]	IC50 [2, 5]	IC50 ([3]; MTT, 48 hours, referential healthy cells)
CCOP(=O)(OCC)C(Cc1c(F)c(F)c(Sc2cccc(N)c2)c(F)c1F)Nc1ccccc1 (stereo not shown) [Compound 2f, Diethyl (2-(4-((3-aminophenyl)thio)-2,3,5,6-tetrafluorophenyl)-1-(phenylamino)ethyl)phosphonate]	25.5 ± 1.9 µM	28.1 ± 3.6 µM	18.2 ± 3.4 µM	10%	98%	–	–	–
CCOP(=O)(OCC)C(Cc1c(F)c(F)c(F)c(F)c1F)Nc1ccccc1 (stereo not shown) [Compound 1a, Diethyl (2-(perfluorophenyl)-1-(phenylamino)ethyl)phosphonate]	40.4 ± 6.2 µM	60.7 ± 8.9 µM	56.8 ± 7.4 µM	–	–	–	–	–
CCOP(=O)(OCC)C(Cc1c(F)c(F)c(Sc2cccc(OC)c2)c(F)c1F)Nc1ccccc1 (stereo not shown) [Compound 2e, Diethyl (1-(phenylamino)-2-(2,3,5,6-tetrafluoro-4-((3-methoxyphenyl)thio)phenyl)ethyl)phosphonate]	20.4 ± 3.1 µM	21.4 ± 2.7 µM	10.1 ± 2.2 µM	30%	85%	–	–	–
O=c1[nH]c(=O)n([C@H]2C[C@H](O)[C@@H](CO)O2)cc1F [Compound 5-FdU, 5-fluoro-2′-deoxyuridine, reference compound]	5.57 ± 0.9 µM	23.4 ± 1.6 µM	4.42 ± 1.1 µM	–	–	–	–	–
CCOP(=O)(OCC)C(Cc1c(F)c(F)c(SCC(NC(C)=O)C(=O)OC)c(F)c1F)Nc1ccccc1 (stereo not shown) [Compound 2j, Methyl 2-acetamido-3-((4-(2-(diethoxyphosphoryl)-2-(phenylamino)ethyl)-2,3,5,6-tetrafluorophenyl)thio)propanoate]	82.7 ± 15.7 µM	> 100 µM	> 100 µM	–	–	–	–	–
CCOP(=O)(OCC)C(Cc1c(F)c(F)c(Oc2ccc(Cl)cc2)c(F)c1F)Nc1ccccc1 (stereo not shown) [Compound 2r, Diethyl (2-(4-(4-chlorophenoxy)-2,3,5,6-tetrafluorophenyl)-1-(phenylamino)ethyl)phosphonate]	70.3 ± 8.3 µM	79.2 ± 6.4 µM	48.4 ± 7.4 µM	–	–	–	–	–
Diethyl (1-(phenylamino)-2-(2,3,5,6-tetrafluoro-4-(m-tolylthio)phenyl)ethyl)phosphonate [Compound 2b]	–	–	–	–	–	14.5 ± 3.3 µM	37.9 ± 2.5 µM	26.5 ± 4.7 µM
